From ChEMBL document CHEMBL1148955, “Chemical constituents from the Colombian medicinal plant Maytenus laevis” (2004)
Activity calls are given as the source filed them. The rule behind the calls is not given here.

Legend:
[1] = test system: PBMC; test: Induction of IL6 production in human PBMC at 1 ug/ml after 48 hrs by ELISA; type: functional
How it was run: (§1)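 PBMCs were isolated from heparinized venous blood by Ficoll-Hypaque density gradient centrifugation. Cells were cultured at 1 × 10^6/mL in RPMI 1640 with 10% fetal calf serum, with or without compound at 1 or 10 µg/mL, for 48 h at 37 °C. Cytokines in the culture supernatants were measured by commercial ELISA kits.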

[2] = test system: PBMC; test: Induction of IL6 production in human PBMC at 10 ug/ml after 48 hrs by ELISA; type: functional; how it was run: as §1
[3] = test system: PBMC; test: Induction of IL12 production in human PBMC at 1 ug/ml after 48 hrs by ELISA; type: functional; how it was run: as §1
[4] = test system: PBMC; test: Induction of IL12 production in human PBMC at 10 ug/ml after 48 hrs by ELISA; type: functional; how it was run: as §1
[5] = test system: PBMC; test: Induction of TNFalpha production in human PBMC at 1 ug/ml after 48 hrs by ELISA; type: functional; how it was run: as §1
[6] = test system: PBMC; test: Induction of TNFalpha production in human PBMC at 10 ug/ml after 48 hrs by ELISA; type: functional; how it was run: as §1
[7] = test system: PBMC; test: Induction of IFN-gamma production in human PBMC at 1 ug/ml after 48 hrs by ELISA; type: functional, cell-based; how it was run: as §1
[8] = test system: PBMC; test: Induction of IFN-gamma production in human PBMC at 10 ug/ml after 48 hrs by ELISA; type: functional, cell-based; how it was run: as §1
[9] = test system: PBMC; test: Induction of IL4 production in human PBMC at 1 ug/ml after 48 hrs by ELISA; type: functional, cell-based; how it was run: as §1
[10] = test system: PBMC; test: Induction of IL4 production in human PBMC at 10 ug/ml after 48 hrs by ELISA; type: functional, cell-based; how it was run: as §1
[11] = test system: PBMC; test: Induction of IL10 production in human PBMC at 1 ug/ml after 48 hrs by ELISA; type: functional, cell-based; how it was run: as §1
[12] = test system: PBMC; test: Induction of IL10 production in human PBMC at 10 ug/ml after 48 hrs by ELISA; type: functional, cell-based; how it was run: as §1

CC(=O)O[C@@H]1[C@@H]2[C@@H](OC(C)=O)[C@@]34O[C@@]2(C)COC(=O)c2cccnc2C(C)C(C)C(=O)O[C@@H]([C@H](O)[C@H](OC(C)=O)[C@@]3(COC(=O)c2ccccc2)[C@@H]1OC(C)=O)[C@]4(C)O (stereo not given in full)
Activity [1]: 136.1 pg/mL
Activity [2]: 110.1 pg/mL
Activity [3]: <7.8 pg/mL
Activity [4]: <7.8 pg/mL
Activity [5]: <7.8 pg/mL
Activity [6]: <7.8 pg/mL
Activity [7]: inactive
Activity [8]: inactive
Activity [9]: inactive
Activity [10]: inactive
Activity [11]: inactive
Activity [12]: inactive

C[C@H]1[C@H](C)CC[C@]2(CO)CC[C@]3(C)C(=CC[C@@H]4[C@@]5(C)CC[C@H](OC(=O)/C=C/c6ccc(O)c(O)c6)C(C)(C)[C@@H]5CC[C@]43C)[C@H]12
Activity [1]: 28.5 pg/mL
Activity [2]: 607.1 pg/mL
Activity [3]: <7.8 pg/mL
Activity [4]: <7.8 pg/mL
Activity [5]: <7.8 pg/mL
Activity [6]: 27.9 pg/mL
Activity [7]: inactive
Activity [8]: inactive
Activity [9]: inactive
Activity [10]: inactive
Activity [11]: inactive
Activity [12]: inactive

CC1(C)[C@H](O)CC[C@]2(C)[C@H]3CC=C4[C@@H]5C[C@](C)(C(=O)O)C[C@@H](O)[C@]5(C)CC[C@@]4(C)[C@]3(C)CC[C@@H]12
Activity [1]: 32.2 pg/mL
Activity [2]: 16.2 pg/mL
Activity [3]: <7.8 pg/mL
Activity [4]: <7.8 pg/mL
Activity [5]: <7.8 pg/mL
Activity [6]: <7.8 pg/mL
Activity [7]: inactive
Activity [8]: inactive
Activity [9]: inactive
Activity [10]: inactive
Activity [11]: inactive
Activity [12]: inactive

CC1(C)[C@@H](O)CC[C@]2(C)[C@H]3CC=C4[C@H]5C[C@](C)(C(=O)O)C[C@@H](O)[C@]5(C)CC[C@@]4(C)[C@]3(C)CC[C@@H]12
Activity [1]: 57.5 pg/mL
Activity [2]: 297.6 pg/mL
Activity [3]: <7.8 pg/mL
Activity [4]: <7.8 pg/mL
Activity [5]: <7.8 pg/mL
Activity [6]: <7.8 pg/mL
Activity [7]: inactive
Activity [8]: inactive
Activity [9]: inactive
Activity [10]: inactive
Activity [11]: inactive
Activity [12]: inactive

COc1c(O)cc([C@H]2Oc3cc(O)cc(O)c3C(=O)[C@H]2O)cc1O
Activity [1]: 279.4 pg/mL
Activity [2]: 470.4 pg/mL
Activity [3]: <7.8 pg/mL
Activity [4]: <7.8 pg/mL
Activity [5]: <7.8 pg/mL
Activity [6]: <7.8 pg/mL
Activity [7]: inactive
Activity [8]: inactive
Activity [9]: inactive
Activity [10]: inactive
Activity [11]: inactive
Activity [12]: inactive

COc1c(O)cc([C@H]2Oc3cc(O)cc(O)c3C[C@H]2O)cc1O
Activity [1]: <7.8 pg/mL
Activity [2]: 662.9 pg/mL
Activity [3]: <7.8 pg/mL
Activity [4]: <7.8 pg/mL
Activity [5]: <7.8 pg/mL
Activity [6]: <7.8 pg/mL
Activity [7]: inactive
Activity [8]: inactive
Activity [9]: inactive
Activity [10]: inactive
Activity [11]: inactive
Activity [12]: inactive

COc1ccc([C@H]2Oc3cc(O)cc(O)c3C[C@H]2O)cc1OC
Activity [1]: 473.4 pg/mL
Activity [2]: 198.6 pg/mL
Activity [3]: <7.8 pg/mL
Activity [4]: <7.8 pg/mL
Activity [5]: <7.8 pg/mL
Activity [6]: <7.8 pg/mL
Activity [7]: inactive
Activity [8]: inactive
Activity [9]: inactive
Activity [10]: inactive
Activity [11]: inactive
Activity [12]: inactive

COc1ccc(C(=O)O[C@@H]2C[C@](C)(O)[C@H]3[C@H](O[C@@H]4O[C@H](CO)[C@@H](O)[C@H](O)[C@H]4O)OC=C[C@H]32)cc1OC
Activity [1]: 849.5 pg/mL
Activity [2]: 38.1 pg/mL
Activity [3]: 27.2 pg/mL
Activity [4]: <7.8 pg/mL
Activity [5]: 12.6 pg/mL
Activity [6]: <7.8 pg/mL
Activity [7]: inactive
Activity [8]: inactive
Activity [9]: inactive
Activity [10]: inactive
Activity [11]: inactive
Activity [12]: inactive

CC(=O)OC[C@]12[C@H](OC(C)=O)[C@H](OC(C)=O)[C@@H]3[C@@H](OC(=O)c4ccccc4)[C@@]14O[C@@]3(C)COC(=O)c1cccnc1C(C)C(C)C(=O)O[C@@H]([C@H](OC(C)=O)[C@@H]2OC(=O)c1ccccc1)[C@]4(C)O (stereo not given in full)
Activity [1]: 463 pg/mL
Activity [2]: 260.8 pg/mL
Activity [3]: 17.3 pg/mL
Activity [4]: <7.8 pg/mL
Activity [5]: 26.7 pg/mL
Activity [6]: <7.8 pg/mL
Activity [7]: inactive
Activity [8]: inactive
Activity [9]: inactive
Activity [10]: inactive
Activity [11]: inactive
Activity [12]: inactive

COc1cc(C(=O)O[C@@H]2C[C@](C)(O)[C@H]3[C@H](O[C@@H]4O[C@H](CO)[C@@H](O)[C@H](O)[C@H]4O)OC=C[C@H]32)ccc1O
Activity [1]: <7.8 pg/mL
Activity [2]: <7.8 pg/mL
Activity [3]: <7.8 pg/mL
Activity [4]: <7.8 pg/mL
Activity [5]: <7.8 pg/mL
Activity [6]: <7.8 pg/mL
Activity [7]: inactive
Activity [8]: inactive
Activity [9]: inactive
Activity [10]: inactive
Activity [11]: inactive
Activity [12]: inactive

CC1(C)[C@@H](O)CC[C@]2(C)[C@H]3CC=C4[C@@H]5C[C@@]6(C)C[C@H](OC6=O)[C@]5(C)CC[C@@]4(C)[C@]3(C)CC[C@@H]12 [3-EPIABRUSLACTONE A]
Activity [1]: <7.8 pg/mL
Activity [2]: 308.4 pg/mL
Activity [3]: <7.8 pg/mL
Activity [4]: <7.8 pg/mL
Activity [5]: <7.8 pg/mL
Activity [6]: <7.8 pg/mL
Activity [7]: inactive
Activity [8]: inactive
Activity [9]: inactive
Activity [10]: inactive
Activity [11]: inactive
Activity [12]: inactive

CC1(C)[C@H](O)CC[C@]2(C)[C@H]3CC=C4[C@@H]5C[C@@]6(C)C[C@H](OC6=O)[C@]5(C)CC[C@@]4(C)[C@]3(C)CC[C@@H]12 [ABRUSLACTONE A]
Activity [1]: 22.5 pg/mL
Activity [2]: 777.2 pg/mL
Activity [3]: <7.8 pg/mL
Activity [4]: 28.3 pg/mL
Activity [5]: <7.8 pg/mL
Activity [6]: 22.7 pg/mL
Activity [7]: inactive
Activity [8]: inactive
Activity [9]: inactive
Activity [10]: inactive
Activity [11]: inactive
Activity [12]: inactive

CC1(C)[C@@H](O)CC[C@]2(C)[C@H]3CC=C4[C@@H]5C[C@](C)(C(=O)O)C[C@H](O)[C@]5(C)CC[C@@]4(C)[C@]3(C)CC[C@@H]12 [MAYTENFOLIC ACID]
Activity [1]: 380 pg/mL
Activity [2]: 76.1 pg/mL
Activity [3]: <7.8 pg/mL
Activity [4]: <7.8 pg/mL
Activity [5]: <7.8 pg/mL
Activity [6]: <7.8 pg/mL
